# Only some compounds are listed: those with a hit (about 4.6% of all), similar ones and a draw of the others.
# Arrestin-AP2 inh = human beta-arrestin and AP2 interaction inhibition | FITC-arrestin peptide / GST-AP2 beads, flow cytometry; AP2 beta2 appendage carries R879A mutation | inhibition, % at 10 µM | 340,000 compounds, 0.31% hits;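 active = inhibition above a set limit, near 3 SD of compounds lacking own fluorescence, cut at about 54% in these data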;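 note: plate controls were DMSO wells for no effect and 5 µM unlabelled arrestin peptide for full effect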
#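 system = GST-tagged AP2 beta2-adaptin appendage (R879A) on 4 µm glutathione beads | reagent = FITC-labelled arrestin peptide probe, 50 nM final | schedule = compound with beads 12 min RT, then probe 1 h RT | signal = HyperCyt-sampled flow cytometry, FL1 channel, ex 488/em 535 nm | read-out = percent response from loss of bead-bound FITC fluorescence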
# NALP3 yeast inh = NALP3 inhibition in yeast; Yeast reconstituted NLRP3/ASC/caspase-1, beta-gal luminescence, 24 h; inhibition, % at 10 µM; 330,000 compounds, 0.39% hits; AID 2825;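 active = inhibition of 50% or more; inactive = inhibition below 50%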;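 note: plate controls were induced DMSO wells for no effect and uninduced yeast grown without galactose for full effect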
# NALP1 yeast inh = blocks the NALP1 inflammasome reconstituted in yeast; S. cerevisiae NALP1/ASC/caspase-1 growth, X-gal OD620, 72 h; inhibition, % at 10 µM; 280,000 compounds, 0.61% hits; AID 2071; in the data active = inhibition mostly above about 24%, no sharp cut-off; inactive = mostly below about 32%
# Pemphigus Ab inh = human desmoglein-3 autoantibody binding inhibition | P32926 | DSG3-coupled beads, scFv-anti-DSG3-GFP binding, flow cytometry; hits give low values | binding (percent of control), % at 10 µM | 310,000 compounds, 0.48% hits | AID 588358;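 active = binding more than 3 SD below its plate's average and above zero; inconclusive = below that plate limit but binding exactly zero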;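 note: hits lower antibody fragment binding to DSG3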
# PolyA inh = yeast polyadenylation inhibition; S. cerevisiae SKY197-pL101 polyadenylation reporter, beta-gal luminescence; efflux-impaired pdr1/pdr3 knockout yeast; score 100 = 6 SD above DMSO; activity score, % at 12 µM; 300,000 compounds, 0.02% hits;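 active = lowest replicate activity score at least 50, where 100 means six control SD above control mean; inconclusive = lowest score under 50 but half or more replicates reach 50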;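 note: yeast exposed to compound for 9 h at 30 °C; higher score means more reporter readthrough which indicates perturbed polyadenylation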
# ALR H2O2 inh = inhibitors of human sulfhydryl oxidase ALR; P55789; purified ALR, DTT oxidation, H2O2 HRP-luminol luminescence; inhibition, % (test concentration not listed); 290,000 compounds, 3.8% hits; AID 485317;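 active = mean replicate inhibition above about 79%, with every replicate also reaching it, limit read from the data; inconclusive = only one of the two criteria met; inactive = mean below limit and not every replicate reaching it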
# Target sequence (P55789 whole entry, looked up): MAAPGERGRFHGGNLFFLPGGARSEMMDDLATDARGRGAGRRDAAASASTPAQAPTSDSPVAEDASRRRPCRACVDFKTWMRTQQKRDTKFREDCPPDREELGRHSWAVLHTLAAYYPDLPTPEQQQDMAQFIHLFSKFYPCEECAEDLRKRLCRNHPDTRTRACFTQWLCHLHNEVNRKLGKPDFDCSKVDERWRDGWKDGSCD
# * marks the source's active call; other numbers are inactive results; u = inconclusive; x = no result shown.
SMILES,Arrestin-AP2 inh,NALP3 yeast inh,NALP1 yeast inh,Pemphigus Ab inh,PolyA inh,ALR H2O2 inh
CCCC(=O)Nc1ccc(NC(=O)CCc2ccccc2)cn1,12,3,15,104,3,-7
CC1=C(C(=O)OCc2ccccc2)C(c2ccc(-c3ccccc3)cc2)NC(=O)N1CCCC(=O)O (stereo unspecified),x,8,x,x,7,29
CCc1nn(CC(=O)NCCC2=CCCCC2)c(=O)c2cc3cc(F)ccc3n12,-2,6,14,x,-8,4
CO[C@H]1C[C@@H]2CC[C@@H](C)[C@@](O)(O2)C(=O)C(=O)N2CCCC[C@H]2C(=O)O[C@H]([C@H](C)C[C@@H]2CC[C@@H](O)[C@H](OC)C2)CC(=O)[C@H](C)C=C(C)[C@@H](O)[C@@H](OC)C(=O)[C@H](C)C[C@H](C)C=CC=CC=C1C,x,x,66*,x,x,x
Oc1cccc(Nc2c3ccccc3nc3ccccc23)c1,22,26,-9,94,15,99*
CCc1c(O)nc(SCC(=O)N2CCc3cc(OC)c(OC)cc3[C@@H]2C)[nH]c1=O,1,8,20,x,1,99*
CC1(C)CC(=O)C=C(Nc2ccccc2N)C1,38,12,9,107,8,99*
Cc1c(NC(=O)CSCc2ccc(Cl)cc2Cl)cccc1C(=O)O,-8,-4,19,85,-3,98*
CCN(CC)CCNC(=S)Nc1ccc2nc(N3CCN(C)CC3)cc(C)c2c1,-7,13,0,98,7,-1
O=C(CC(=O)c1cccs1)c1ccncc1,0,x,x,98,x,x
Cc1cc(N2CCCC2)ccc1NC(=O)CN1C(=O)NC(C)(c2ccccc2)C1=O (stereo unspecified),-12,-1,16,112,-13,99*
CN1Cc2cc(C(=O)c3ccccc3O)cnc2NC1=O,33,10,13,102,-4,87*
COC(=O)c1ccc(NC(=O)CSc2nncn2-c2ccccn2)cc1,3,-8,1,106,11,99*
CC(C)Cc1nc2ccc(N)cc2[nH]1,-15,13,-6,111,10,100*
CCCc1cc(=O)[nH]c(SCCOc2ccc(OCC)cc2)n1,-2,20,44*,103,-3,-12
CCCn1c(NC(=O)c2ccc([N+](=O)[O-])o2)nc2ccccc21,6,26,x,116,-7,-35
Cc1ccc2[nH]c(C(=O)O)c(-c3ccccc3)c2c1,11,-3,-1,90,-4,98*
Cc1ccc(C(=O)NCC(=O)OC(C)C(=O)Nc2ccc(N(C)C)cc2)cc1C (stereo unspecified),8,16,2,105,14,99*
CCCCn1c(=O)[nH]c(=O)c2c1nc(Cn1ncc(Cl)c(Cl)c1=O)n2CCC,36,5,5,88,-4,-20
Clc1ccccc1CSc1snnc1-c1ccccc1,5,-10,7,101,-27,98*
Oc1ccc(Nc2nc(-c3ccccc3O)nc3ccccc23)cc1,-3,16,-5,92,-14,50
CCOc1ccccc1NC(=O)C(=O)N/N=C/c1ccc([N+](=O)[O-])cc1,4,-2,21,93*,14,-3
COc1ccc2c(c1)C(=O)[C@@H](O)[C@H](c1ccc(OC)c(Br)c1)O2,2,35,20,98,-21,-2
Cc1ccc(OCC(=O)c2c(O)c3ccccc3oc2=O)cc1C,8,6,-1,105,-2,29
Nc1nc(SCC(=O)N2CCN(c3ccccc3)CC2)n[nH]1,-1,9,0,107,-8,63
SMILES,Arrestin-AP2 inh,NALP3 yeast inh,NALP1 yeast inh,Pemphigus Ab inh,PolyA inh,ALR H2O2 inh
CCn1c(SCC(N)=O)nc2sc3c(c2c1=O)CCN(C)C3,3,-3,-1,123,9,40
COc1ccc([C@H]2CC(=O)C=C(c3cccc(C(C)C)c3)C2)cc1OC,-5,25,x,102,x,-11
CCOc1ccc(CN(C)C(=O)c2cccc(S(=O)(=O)N3CCCC3)c2)cc1OC,5,4,x,100,x,0
Cn1c(CSc2nc3ccccc3s2)n[nH]c1=S,-1,12,26,101,14,98*
COc1cc(/C=C2\SC(=S)N(CC(=O)O)C2=O)ccc1OC(=O)c1ccco1,4,25,-3,111,1,99*
Cc1cccc(-c2n[nH]c(=S)n2/N=C/C=C/c2ccco2)c1,-4,-4,-3,106,18,97*
CCOC(=O)C1CCN(S(=O)(=O)c2cccc(-c3cn4cc(C)ccc4n3)c2)CC1,-6,12,-6,103,13,-4
Fc1ccc(Nc2c(-c3ccco3)nc3ccccn23)cc1,17,5,10,81,-16,x
Cc1cc2cc3c(cc2nc1SCC(=O)O)CCC3,18,-6,33,x,-35,98*
CN(C)c1ccc(N2CC(C)(C)C2=O)cc1,13,21,-3,102,11,99*
COCCn1c(SCC(=O)Nc2cccc(F)c2)nc2c(c1=O)SCC2,7,2,0,111,3,99*
Cc1cccc(/C(N)=N/OC(=O)c2ccc3c(c2)OCO3)c1,20,42,70,103,11,97*
COc1cc(O)c2c(c1)OC(c1ccc(O)cc1)CC2=O (stereo unspecified),23,44,-6,108,28,69
Cc1c(NC(=S)N/N=C/c2ccc(N(C)C)cc2)c(=O)n(-c2ccccc2)n1C,5,9,20,107,14,99*
COc1ccc(CNC(=O)CSc2ncnc3ccccc23)cc1OC,-5,15,-28,93,3,89*
Nc1nc(Nc2cccc(Cl)c2)n[nH]1,-14,-2,-3,96,-2,41
Cc1ccc(NC(=O)CSc2nc(=O)n(CCN(C)C)c3c2CCCC3)cc1Cl,-4,-2,x,106,-6,98*
CCCc1ccc(S(=O)(=O)N2CCN(C(C)C(=O)NCc3ccc(OC)cc3)CC2)cc1 (stereo unspecified),0,8,x,100,x,-37
Cc1ccc(NC(=S)Nc2ccc3[nH]c(=O)[nH]c3c2)cc1C,36,3,3,106,19,90*
O=C(Nc1ccc(C(F)(F)F)cc1)c1ccccc1-n1cnnn1,9,20,x,91,x,-5
COc1ccc(N2CCN(CC(=O)Nc3ccc(C)c(C)c3)CC2)cc1,-13,24,6,113,-1,98*
CC(=O)Nc1ccc(C=NNc2ccc(S(=O)(=O)Nc3ccccc3C(=O)O)cc2[N+](=O)[O-])cc1,-5,20,x,129,x,48
CCCCc1ccc(NC(=O)CSc2nc(=O)n(CCCN3CCOCC3)c3c2CCC3)cc1,-9,13,x,101,2,99*
O=C(NCc1ccncc1)C1=NN(c2ccccc2)C(=O)CC1,42,-6,-7,x,10,94*

# Compound activity: PubChem BioAssay, several laboratories
